Measurements published in ChEMBL document CHEMBL5260841, “Discovery of N-(4-(6-Acetamidopyrimidin-4-yloxy)phenyl)-2-(2-(trifluoromethyl)phenyl)acetamide (CHMFL-FLT3-335) as a Potent FMS-like Tyrosine Kinase 3 Internal Tandem Duplication (FLT3-ITD) Mutant Selective Inhibitor for Acute Myeloid Leukemia” (J Med Chem, 2019).
Active and inactive are the calls of the source. No cut-off for these calls is given here.

What was measured:
BaF3 [1] = experiment: Antiproliferative activity against mouse BaF3 cells transfected with FLT3 ITD mutant harboring AML patient derived LKWEFPRENLEFEVTGSSDNEYFYVDFREYEYD sequence assessed as cell growth inhibition incubated for 72 hrs by CCK-8 assay; format: functional
Method in brief: (§1)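 Kinase-transformed isogenic BaF3 lines grown in RPMI 1640 with 10% FBS, 2% L-glutamine and pen/strep at 37 °C, 5% CO2. Seeded at 1500-3000 cells/well and treated with a compound concentration series for 72 h. Viability read by CCK8 absorbance at 450 nm.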

BaF3 [2] = experiment: Antiproliferative activity against mouse BaF3 cells transfected with TEL fused FLT3 D835V mutant assessed as cell growth inhibition incubated for 72 hrs by CCK-8 assay; format: functional; method in brief: as §1
[3] = Apparent volume of distribution in Sprague-Dawley rat at 1 mg/kg, iv; format: ADME, organism-based; settings: in vivo, read-out: Vz
Method in brief: (§2)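 Sprague-Dawley rats dosed IV at 1 mg/kg or by oral gavage at 10 mg/kg. Parameters from plasma exposure: AUC(0-t), AUC(0-∞), MRT, T1/2, Tmax, Vz, CLz, Cmax. Values are mean ± SD from three animals.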

[4] = Half life in Sprague-Dawley rat at 10 mg/kg, po; format: ADME, organism-based; settings: in vivo
Method in brief: (§3)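 Sprague-Dawley rats were dosed either intravenously at 1 mg/kg or by oral gavage at 10 mg/kg. Plasma PK parameters were AUC(0-t), AUC(0-∞), MRT(0-t), T1/2, Tmax, Vz, CLz, Cmax and F%. Values are the mean ± SD of three independent animals.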

[5] = biological target: T1, Signal transducer and activator of transcription 5A (Homo sapiens) (UniProt P42229); experiment: Inhibition of STAT5 phosphorylation at Tyr694 residue in human MV4-11 cells harboring FLT3-ITD mutant incubated for 4 hrs by Western blot analysis; format: cell-based; settings: dose 0.01-3 µM
T1 sequence (whole entry): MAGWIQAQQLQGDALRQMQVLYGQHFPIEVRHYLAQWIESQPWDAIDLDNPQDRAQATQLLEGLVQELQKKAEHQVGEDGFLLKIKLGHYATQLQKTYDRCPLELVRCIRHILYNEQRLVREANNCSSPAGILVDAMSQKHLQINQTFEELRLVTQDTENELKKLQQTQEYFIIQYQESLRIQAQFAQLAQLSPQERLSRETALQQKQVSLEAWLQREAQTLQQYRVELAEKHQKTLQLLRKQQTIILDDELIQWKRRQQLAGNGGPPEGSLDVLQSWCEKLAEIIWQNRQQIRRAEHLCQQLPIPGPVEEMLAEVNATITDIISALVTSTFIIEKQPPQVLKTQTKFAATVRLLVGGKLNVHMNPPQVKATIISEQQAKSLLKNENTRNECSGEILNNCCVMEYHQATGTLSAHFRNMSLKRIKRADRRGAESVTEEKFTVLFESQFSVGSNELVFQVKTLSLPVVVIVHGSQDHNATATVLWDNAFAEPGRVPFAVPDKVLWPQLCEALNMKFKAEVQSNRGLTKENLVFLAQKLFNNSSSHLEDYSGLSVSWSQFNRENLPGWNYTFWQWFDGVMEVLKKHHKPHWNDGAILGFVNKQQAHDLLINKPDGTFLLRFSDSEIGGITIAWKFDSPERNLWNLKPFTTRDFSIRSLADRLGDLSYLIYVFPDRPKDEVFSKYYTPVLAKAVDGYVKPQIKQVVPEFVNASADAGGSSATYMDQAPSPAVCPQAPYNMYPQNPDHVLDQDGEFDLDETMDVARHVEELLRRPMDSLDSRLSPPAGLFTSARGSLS
Method in brief: (§4)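 Cells were exposed to the compound at a series of concentrations for 4 h, and whole-cell lysates were analysed by Western blot. MV4-11 cells were grown in IMDM with 10% FBS. MOLM13 and MOLM14 cells were grown in RPMI 1640 with 10% FBS. All cultures were kept at 37 °C with 5% CO2.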

BaF3 [6] = experiment: Antiproliferative activity against mouse BaF3 cells transfected with TEL-fused cKIT assessed as cell growth inhibition incubated for 72 hrs by CCK-8 assay; format: functional; method in brief: as §1
BaF3 [7] = experiment: Antiproliferative activity against mouse BaF3 cells transfected with TEL fused FLT3 G697R mutant assessed as cell growth inhibition incubated for 72 hrs by CCK-8 assay; format: functional; method in brief: as §1
MV4-11 = experiment: Inhibition of ERK phosphorylation at Thr202/Tyr204 residues in human MV4-11 cells harboring FLT3-ITD mutant incubated for 4 hrs by Western blot analysis; format: cell-based; settings: dose 0.01-3 µM; method in brief: as §4
[8] = Oral bioavailability in Sprague-Dawley rat at 10 mg/kg; format: ADME, organism-based; settings: in vivo; method in brief: as §3
MOLM-14 = experiment: Induction of cell cycle arrest in human MOLM-14 cells harboring FLT3-ITD mutant assessed as accumulation of cells at G0/G1 phase at 0.1 uM incubated for 24 hrs by RNase/PI staining based flow cytometry analysis; format: functional
MOLM-13 = experiment: Induction of cell cycle arrest in human MOLM-13 cells harboring FLT3-ITD mutant assessed as accumulation of cells at G0/G1 phase at 0.1 uM incubated for 12 hrs by RNase/PI staining based flow cytometry analysis; format: functional
[9] = biological target: Mitogen-activated protein kinase kinase kinase kinase 1 (Homo sapiens, UniProt Q92918); experiment: Inhibition of HPK1 (unknown origin) assessed as residual activity at 1 uM preincubated for 60 mins followed by ATP addition and measured after 1 hr by ADP-Glo assay relative to control; settings: time 2.0 hrs
Sequence of Mitogen-activated protein kinase kinase kinase kinase 1 (Q92918 whole entry, looked up): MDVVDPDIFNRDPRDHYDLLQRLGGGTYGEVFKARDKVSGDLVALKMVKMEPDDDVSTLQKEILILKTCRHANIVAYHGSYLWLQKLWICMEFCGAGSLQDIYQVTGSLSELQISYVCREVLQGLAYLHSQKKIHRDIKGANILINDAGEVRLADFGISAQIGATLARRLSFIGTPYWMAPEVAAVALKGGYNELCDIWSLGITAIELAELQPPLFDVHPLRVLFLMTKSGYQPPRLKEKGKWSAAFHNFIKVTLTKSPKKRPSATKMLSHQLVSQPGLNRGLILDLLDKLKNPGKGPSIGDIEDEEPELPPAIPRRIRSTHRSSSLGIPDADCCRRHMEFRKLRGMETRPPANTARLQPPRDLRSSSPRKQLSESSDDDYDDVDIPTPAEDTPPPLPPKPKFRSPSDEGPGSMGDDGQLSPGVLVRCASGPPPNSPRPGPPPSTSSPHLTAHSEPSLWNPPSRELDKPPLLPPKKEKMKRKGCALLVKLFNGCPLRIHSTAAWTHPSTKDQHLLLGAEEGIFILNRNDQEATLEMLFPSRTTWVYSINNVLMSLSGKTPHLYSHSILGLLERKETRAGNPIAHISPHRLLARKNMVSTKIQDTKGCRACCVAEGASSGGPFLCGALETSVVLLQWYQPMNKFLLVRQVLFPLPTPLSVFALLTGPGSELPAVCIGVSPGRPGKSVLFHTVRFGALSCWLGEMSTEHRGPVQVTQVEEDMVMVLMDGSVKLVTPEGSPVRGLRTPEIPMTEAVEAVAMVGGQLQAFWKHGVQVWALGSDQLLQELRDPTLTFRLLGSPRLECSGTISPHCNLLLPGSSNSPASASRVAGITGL

[10] = biological target: Receptor-type tyrosine-protein kinase FLT3 (Homo sapiens, UniProt P36888, ITD); experiment: Inhibition of FLT3 ITD mutant (unknown origin) preincubated for 60 mins followed by ATP addition and measured after 1 hr by ADP-Glo assay
Sequence of Receptor-type tyrosine-protein kinase FLT3 (P36888 whole entry, looked up, stated change not applied): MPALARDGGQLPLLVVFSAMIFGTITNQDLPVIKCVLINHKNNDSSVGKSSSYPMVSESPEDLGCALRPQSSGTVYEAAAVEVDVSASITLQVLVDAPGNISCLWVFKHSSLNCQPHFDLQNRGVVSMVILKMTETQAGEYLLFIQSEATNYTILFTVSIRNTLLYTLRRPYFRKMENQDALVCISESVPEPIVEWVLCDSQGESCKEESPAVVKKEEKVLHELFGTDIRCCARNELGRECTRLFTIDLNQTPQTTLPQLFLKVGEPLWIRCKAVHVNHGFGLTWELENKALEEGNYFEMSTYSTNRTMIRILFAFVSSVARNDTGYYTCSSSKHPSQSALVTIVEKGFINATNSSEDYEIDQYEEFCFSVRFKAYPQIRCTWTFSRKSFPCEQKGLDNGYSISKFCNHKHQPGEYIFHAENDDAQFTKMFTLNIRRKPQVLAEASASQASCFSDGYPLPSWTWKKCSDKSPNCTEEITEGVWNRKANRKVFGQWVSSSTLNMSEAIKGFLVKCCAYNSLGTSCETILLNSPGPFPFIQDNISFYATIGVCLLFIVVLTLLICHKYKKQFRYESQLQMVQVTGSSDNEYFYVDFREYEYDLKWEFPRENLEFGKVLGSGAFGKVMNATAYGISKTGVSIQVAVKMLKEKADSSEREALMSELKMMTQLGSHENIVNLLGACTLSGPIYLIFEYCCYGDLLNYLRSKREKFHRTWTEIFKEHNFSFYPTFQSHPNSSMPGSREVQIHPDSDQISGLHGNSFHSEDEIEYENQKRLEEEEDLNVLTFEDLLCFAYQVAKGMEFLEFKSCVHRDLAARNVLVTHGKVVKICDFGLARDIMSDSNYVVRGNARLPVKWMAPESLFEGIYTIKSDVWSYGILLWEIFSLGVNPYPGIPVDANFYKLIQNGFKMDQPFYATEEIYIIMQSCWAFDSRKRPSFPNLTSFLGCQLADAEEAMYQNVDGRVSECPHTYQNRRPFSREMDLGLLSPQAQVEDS

[11] = AUC (0 to t) in Sprague-Dawley rat at 10 mg/kg, po; format: ADME, organism-based; parameters: dose 10 mg/kg, route po; settings: in vivo; method in brief: as §2
[12] = biological target: Macrophage colony-stimulating factor 1 receptor (Homo sapiens, UniProt P07333); experiment: Inhibition of CSF1R (unknown origin) assessed as residual activity at 1 uM preincubated for 60 mins followed by ATP addition and measured after 1 hr by ADP-Glo assay relative to control; settings: time 2.0 hrs
Sequence of Macrophage colony-stimulating factor 1 receptor (P07333 whole entry, the tested form may be a part): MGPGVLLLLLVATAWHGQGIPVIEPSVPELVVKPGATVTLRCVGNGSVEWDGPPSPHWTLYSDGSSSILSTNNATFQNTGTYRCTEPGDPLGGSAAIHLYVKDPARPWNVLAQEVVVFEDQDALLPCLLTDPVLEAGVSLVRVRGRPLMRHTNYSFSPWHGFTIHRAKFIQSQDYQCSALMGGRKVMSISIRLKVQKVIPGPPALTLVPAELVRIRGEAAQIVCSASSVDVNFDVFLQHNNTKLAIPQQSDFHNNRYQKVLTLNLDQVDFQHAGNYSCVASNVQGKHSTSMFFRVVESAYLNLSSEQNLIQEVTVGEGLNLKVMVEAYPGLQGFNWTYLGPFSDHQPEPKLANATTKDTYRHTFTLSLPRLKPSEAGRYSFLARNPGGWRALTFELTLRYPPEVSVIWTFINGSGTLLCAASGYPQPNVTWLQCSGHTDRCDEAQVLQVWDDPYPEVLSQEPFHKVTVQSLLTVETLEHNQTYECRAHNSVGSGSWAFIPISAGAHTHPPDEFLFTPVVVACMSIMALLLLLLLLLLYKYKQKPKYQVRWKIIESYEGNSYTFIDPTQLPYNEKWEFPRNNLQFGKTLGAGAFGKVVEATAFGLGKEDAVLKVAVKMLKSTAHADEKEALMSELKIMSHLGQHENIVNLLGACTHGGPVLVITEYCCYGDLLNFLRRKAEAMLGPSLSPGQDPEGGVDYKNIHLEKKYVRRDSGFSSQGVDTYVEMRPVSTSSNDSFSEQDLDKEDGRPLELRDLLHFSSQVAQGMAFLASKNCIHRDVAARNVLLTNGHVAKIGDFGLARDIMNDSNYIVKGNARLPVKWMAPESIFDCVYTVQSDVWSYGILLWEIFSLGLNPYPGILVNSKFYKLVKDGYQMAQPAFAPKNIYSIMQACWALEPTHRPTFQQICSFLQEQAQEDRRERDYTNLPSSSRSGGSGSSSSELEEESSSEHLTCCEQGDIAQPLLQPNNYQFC

BaF3 [13] = experiment: Antiproliferative activity against mouse BaF3 cells transfected with TEL fused PDGFRalpha assessed as cell growth inhibition incubated for 72 hrs by CCK-8 assay; format: functional; method in brief: as §1

GI50 (BaF3 [1]): 82 nM
GI50 (BaF3 [2]): > 10000 nM
Vd [3]: 1.2 L/kg
half-life [4]: 2.8 h
inhibition [5]: Dose-Dependent Effect
GI50 (BaF3 [6]): > 10000 nM
GI50 (BaF3 [7]): 540 nM
F [8]: 171%
Activity [9]: 0.6%
IC50 [10]: 23.9 nM
AUC(0-t) [11]: 26700 ng·h/mL
Activity [12]: 2.4%
GI50 (BaF3 [13]): 7 nM
Compound: CC(=O)Nc1cc(Oc2ccc(NC(=O)Cc3ccccc3C(F)(F)F)cc2)ncn1
inhibition (MV4-11): Dose-Dependent Effect
Activity (MOLM-14): Active
Activity (MOLM-13): Active
